Experimental data: ChEMBL document CHEMBL1773069, “Marinoquinolines A-F, pyrroloquinolines from Ohtaekwangia kribbensis (Bacteroidetes)” (J Nat Prod, 2011)
Converted amounts (≈) assume the structure as drawn. The source made the active and inactive calls. No cut-off for these calls is given here.

Tests used:
L6 = experiment: Cytotoxicity against rat L6 cells by MTT assay; format: cell-based
[1] = tested on: Trypanosoma brucei rhodesiense; experiment: Antiparasitic activity against Trypanosoma brucei rhodesiense STIB 900 trypomastigotes; format: functional, organism-based
Trypanosoma cruzi = experiment: Antiparasitic activity against Trypanosoma cruzi Tulahuen C4 amastigotes; format: functional, organism-based
L929 = experiment: Cytotoxicity against mouse L929 cells after 5 days by MTT assay; format: functional, cell-based; details: L929, 120 h
Procedure, shortened: (§1)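 Culture media were DMEM for KB-3-1 and L929, EBM-2 for HUVEC and RPMI for MCF-7, each with 10% FBS, at 37 °C under 10% CO2. Serial dilutions from a 1 mg/mL methanol stock were added to cell suspension (50 000/mL). After 5 days, MTT was read at 590 nm. IC50 (50% growth inhibition versus control) came from dose–response curves. Methanol served as negative control.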

MCF7 = experiment: Cytotoxicity against human MCF7 cells after 5 days by MTT assay; format: functional, cell-based; details: MCF7, 120 h; procedure, shortened: as §1
[2] = Cytotoxicity against human KB-3-1 cells after 5 days by MTT assay; format: functional, cell-based; details: KB 3-1, 120 h; procedure, shortened: as §1
HUVEC = experiment: Cytotoxicity against HUVEC after 5 days by MTT assay; format: cell-based; details: Homo sapiens, 120 h; procedure, shortened: as §1
Plasmodium falciparum = experiment: Antimalarial activity against Plasmodium falciparum K1 intra-erythrocytic form; format: functional, organism-based
Leishmania donovani = experiment: Antileishmanial activity against Leishmania donovani MHOM-ET-67/L82 axenic amastigotes; format: functional, organism-based
Escherichia coli [3] = experiment: Antimicrobial activity against Escherichia coli at 33.5 ug/ml after 24 to 48 hrs; format: functional, organism-based
[4] = tested on: Schizosaccharomyces pombe; experiment: Antifungal activity against Schizosaccharomyces pombe after 24 to 48 hrs; format: functional
Procedure, shortened: (§2)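 Broth microdilution in 96-well plates. Bacteria were grown in EBS medium. Yeasts and fungi were grown in MYC medium (1.0% phytone peptone, 1.0% glucose, 50 mM HEPES, pH 7.0). Inoculum was test organism diluted 1:100 in medium. Compound was diluted 1:1 serially from 33.5 to […] μg/mL. Plates were shaken at 600 rpm, 30 °C, for 24–48 h. MIC was the lowest concentration preventing visible growth.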

Rhodotorula glutinis = experiment: Antifungal activity against Rhodotorula glutinis after 24 to 48 hrs; format: functional; procedure, shortened: as §2
Nocardia sp. = experiment: Antibacterial activity against Nocardia flava after 24 to 48 hrs; format: functional; procedure, shortened: as §2
Micrococcus luteus = experiment: Antibacterial activity against Micrococcus luteus after 24 to 48 hrs; format: functional; procedure, shortened: as §2
Mucor hiemalis = experiment: Antifungal activity against Mucor hiemalis after 24 to 48 hrs; format: functional; procedure, shortened: as §2
Escherichia coli [5] = experiment: Antimicrobial activity against Escherichia coli after 24 to 48 hrs; format: functional, organism-based; procedure, shortened: as §2
[6] = tested on: Schizosaccharomyces pombe; experiment: Antifungal activity against Schizosaccharomyces pombe at 33.5 ug/ml after 24 to 48 hrs; format: functional, organism-based

Compound	IC50 (L6) [µM]	IC50 [1] [µM]	IC50 (Trypanosoma cruzi) [µM]	IC50 (L929) [µg/mL]	IC50 (MCF7) [µg/mL]	IC50 [2] [µg/mL]	IC50 (HUVEC) [µg/mL]	IC50 (Plasmodium falciparum) [µM]	IC50 (Leishmania donovani) [µM]	other results
Cc1nc2ccccc2c2cc[nH]c12 [MARINOQUINOLINE A]	30.6	54.4	29.5	5.5 (≈ 30.2 µM)	3.5 (≈ 19.2 µM)	2.2 (≈ 12.1 µM)	1.5 (≈ 8.23 µM)	9.8	> 549	Activity (Escherichia coli [3]): Active
c1ccc(Cc2nc3ccccc3c3cc[nH]c23)cc1 [MARINOQUINOLINE C]	39.1	42.2	28.3	5.4 (≈ 20.9 µM)	2.6 (≈ 10.1 µM)	2 (≈ 7.74 µM)	0.55 (≈ 2.13 µM)	5.5	58.8	MIC [4]: 33.5 µg/mL (≈ 130 µM); MIC (Rhodotorula glutinis): 33.5 µg/mL (≈ 130 µM)
Oc1ccc(Cc2nc3ccccc3c3cc[nH]c23)cc1 [MARINOQUINOLINE D]	66.4	61.2	27	1.1 (≈ 4.01 µM)	3.2 (≈ 11.7 µM)	3.2 (≈ 11.7 µM)	2.5 (≈ 9.11 µM)	15	120	Activity (Nocardia sp.): inactive; Activity (Micrococcus luteus): inactive; Activity [4]: inactive; Activity (Mucor hiemalis): inactive; Activity (Rhodotorula glutinis): inactive; Activity (Escherichia coli [5]): inactive
c1ccc2c(c1)nc(-c1c[nH]c3ccccc13)c1[nH]ccc12 [MARINOQUINOLINE E]	35.6	51.5	23.6	5.5 (≈ 19.4 µM)	1.9 (≈ 6.71 µM)	4.5 (≈ 15.9 µM)	5.8 (≈ 20.5 µM)	7.6	63.9	MIC (Nocardia sp.): 33.5 µg/mL (≈ 118 µM); MIC (Micrococcus luteus): 33.5 µg/mL (≈ 118 µM); MIC [4]: 33.5 µg/mL (≈ 118 µM); MIC (Mucor hiemalis): 33.5 µg/mL (≈ 118 µM); MIC (Rhodotorula glutinis): 33.5 µg/mL (≈ 118 µM)
O=C(c1c[nH]c2ccccc12)c1nc2ccccc2c2cc[nH]c12 [MARINOQUINOLINE F]	12.5	39	21.8	4.1 (≈ 13.2 µM)	1.6 (≈ 5.14 µM)	0.3 (≈ 0.964 µM)	2.8 (≈ 8.99 µM)	1.7	16.1	Activity [6]: Active
Nc1nc(N)nc(Nc2ccc([As]3SCC(CO)S3)cc2)n1 (centres undefined) [MELARSOPROL]	–	0.012	–	–	–	–	–	–	–	–
COc1cc([C@@H]2c3cc4c(cc3[C@H](O)[C@H]3COC(=O)[C@H]23)OCO4)cc(OC)c1OC [PODOFILOX]	0.021	–	–	–	–	–	–	–	–	–
CC[C@]1(O)C[C@@H]2CN(CCc3c([nH]c4ccccc34)[C@@](C(=O)OC)(c3cc4c(cc3OC)N(C)[C@H]3[C@@](O)(C(=O)OC)[C@H](OC(C)=O)[C@]5(CC)C=CCN6CC[C@]43[C@@H]65)C2)C1 [VINBLASTINE]	–	–	–	0.018 (≈ 0.0222 µM)	–	0.0086 (≈ 0.0106 µM)	–	–	–	–
